pEC50: −log10 of the molar value. Active and inactive are the calls of the source. The calls are words filed in the database; no cut-off is given here. Where a SMILES comes first, the peptide text is derived from it. [ ]: non-standard residue; d: D form. Phe(4-Cl) = N[C@@H](Cc1ccc(Cl)cc1)C(=O)O; Phe(3-F) = N[C@@H](Cc1cccc(F)c1)C(=O)O; Phe(2-F) = N[C@@H](Cc1ccccc1F)C(=O)O; Arg(Me) = CNC(=N)NCCC[C@H](N)C(=O)O; Pip = O=C(O)[C@@H]1CCCCN1; NMeA = CN[C@@H](C)C(=O)O; Thz = O=C(O)[C@@H]1CSCN1; dNMeA = CN[C@H](C)C(=O)O; 2Abz = Nc1ccccc1C(=O)O; Aib = CC(C)(N)C(=O)O; azaGly = NNC(=O)O; βAla = NCCC(=O)O; Sar = CNCC(=O)O
Legend:
[1] = biological target: KiSS-1 receptor (Homo sapiens, UniProt Q969F8); assay: Agonist activity at human KISS1R expressed in CHO/dhfr cells assessed as increase in intracellular Ca2+ levels measured for 180 secs by Fluo 3-AM dye based FLIPR assay; assay type: functional, cell-based
In short: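 CHO cells expressing human KISS1R; FLIPR recording of ligand-induced [Ca2+]i rise over time. Maximum response taken and expressed as percent of the response to a maximal concentration of metastin(45-54). EC50 = concentration giving half-maximal mobilization, from nonlinear regression of smoothed data. Reported as ratio to the metastin(45-54) EC50.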

[2] = biological target: KiSS-1 receptor (Rattus norvegicus, UniProt Q924U1); assay: Agonist activity at rat KISS1R expressed in CHO/dhfr cells assessed as increase in intracellular Ca2+ levels measured for 180 secs by Fluo 3-AM dye based FLIPR assay; assay type: functional, cell-based
[3] = tested on: Rattus norvegicus; assay: Inhibition of testosterone levels in CD(SD) rat assessed as plasma testosterone level <0.04 ng/ml at 0.03 nmol/hr, sc administered continuously for 6 days through alzet osmotic pump measured after 6 days by radio-immunoassay; assay type: functional, organism-based

KiSS-1 receptor (Rattus norvegicus, UniProt Q924U1), sequence (Q924U1 whole entry): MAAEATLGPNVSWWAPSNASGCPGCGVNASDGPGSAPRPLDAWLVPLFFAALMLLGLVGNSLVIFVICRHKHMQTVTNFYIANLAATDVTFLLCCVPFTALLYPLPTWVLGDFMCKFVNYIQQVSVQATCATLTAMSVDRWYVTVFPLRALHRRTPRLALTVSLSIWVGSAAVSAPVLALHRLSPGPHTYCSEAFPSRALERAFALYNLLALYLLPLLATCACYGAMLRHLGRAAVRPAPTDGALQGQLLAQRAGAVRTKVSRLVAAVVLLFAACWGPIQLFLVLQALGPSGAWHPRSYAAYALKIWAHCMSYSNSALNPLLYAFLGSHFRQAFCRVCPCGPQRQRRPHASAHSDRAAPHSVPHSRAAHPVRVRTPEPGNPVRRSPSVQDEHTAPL
KiSS-1 receptor (Homo sapiens, UniProt Q969F8), sequence (Q969F8 whole entry): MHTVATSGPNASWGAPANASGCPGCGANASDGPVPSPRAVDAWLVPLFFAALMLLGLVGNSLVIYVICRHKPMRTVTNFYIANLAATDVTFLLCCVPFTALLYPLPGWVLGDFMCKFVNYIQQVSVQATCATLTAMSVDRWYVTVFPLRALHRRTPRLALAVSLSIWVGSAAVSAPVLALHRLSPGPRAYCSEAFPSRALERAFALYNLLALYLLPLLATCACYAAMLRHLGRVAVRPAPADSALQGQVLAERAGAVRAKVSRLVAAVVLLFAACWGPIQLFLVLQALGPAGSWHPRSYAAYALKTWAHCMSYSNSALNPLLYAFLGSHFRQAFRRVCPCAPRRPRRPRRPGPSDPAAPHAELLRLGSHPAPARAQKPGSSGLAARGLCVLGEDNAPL

Compound	pEC50 [1]	pEC50 [2]	inhibition [3]
CNC(=N)NCCC[C@H](NC(=O)[C@H](CC(C)C)NC(=O)NNC(=O)[C@H](Cc1ccccc1)NC(=O)[C@@H](NC(=O)[C@H](CC(N)=O)NC(=O)[C@@H](C)NC(=O)[C@@H](Cc1ccc(O)cc1)NC(C)=O)[C@@H](C)O)C(=O)N[C@@H](Cc1c[nH]c2ccccc12)C(N)=O	8.57	7.80	–
CNC(=N)NCCC[C@H](NC(=O)[C@H](CC(C)C)NC(=O)NNC(=O)[C@H](Cc1ccccc1)NC(=O)[C@@H](NC(=O)[C@H](CC(N)=O)NC(=O)[C@H](C)NC(=O)[C@@H](Cc1ccc(O)cc1)NC(C)=O)[C@@H](C)O)C(=O)N[C@@H](Cc1c[nH]c2ccccc12)C(N)=O	8.92	8.22	–
CNC(=N)NCCC[C@H](NC(=O)[C@H](CC(C)C)NC(=O)NNC(=O)[C@H](Cc1ccccc1)NC(=O)[C@@H](NC(=O)[C@H](CC(N)=O)NC(=O)C1CN(C(=O)[C@@H](Cc2ccc(O)cc2)NC(C)=O)C1)[C@@H](C)O)C(=O)N[C@@H](Cc1c[nH]c2ccccc12)C(N)=O	8.64	7.82	–
CNC(=N)NCCC[C@H](NC(=O)[C@H](CC(C)C)NC(=O)NNC(=O)[C@H](Cc1ccccc1)NC(=O)[C@@H](NC(=O)[C@H](CC(N)=O)NC(=O)[C@H](CCCCN)NC(=O)[C@@H](Cc1ccc(O)cc1)NC(C)=O)[C@@H](C)O)C(=O)N[C@@H](Cc1c[nH]c2ccccc12)C(N)=O	8.80	8.17	Active
CNC(=N)NCCC[C@H](NC(=O)[C@H](CC(C)C)NC(=O)NNC(=O)[C@H](Cc1ccc(F)cc1)NC(=O)[C@@H](NC(=O)[C@H](CC(N)=O)NC(=O)[C@@H](Cc1c[nH]c2ccccc12)NC(=O)[C@@H](Cc1ccc(O)cc1)NC(C)=O)[C@@H](C)O)C(=O)N[C@@H](Cc1c[nH]c2ccccc12)C(N)=O	8.72	8.33	Active
CNC(=N)NCCC[C@H](NC(=O)[C@H](CC(C)C)NC(=O)NNC(=O)[C@H](Cc1ccccc1)NC(=O)[C@@H](NC(=O)[C@H](CC(N)=O)NC(=O)[C@H](CCC(=O)O)NC(=O)[C@@H](Cc1ccc(O)cc1)NC(C)=O)[C@@H](C)O)C(=O)N[C@@H](Cc1c[nH]c2ccccc12)C(N)=O	8.55	7.96	Active
CNC(=N)NCCC[C@H](NC(=O)[C@H](CC(C)C)NC(=O)NNC(=O)[C@H](Cc1ccccc1)NC(=O)[C@@H](NC(=O)[C@H](CC(N)=O)NC(=O)[C@@H]1Cc2ccccc2CN1C(=O)[C@@H](Cc1ccc(O)cc1)NC(C)=O)[C@@H](C)O)C(=O)N[C@@H](Cc1c[nH]c2ccccc12)C(N)=O	9.31	8.15	–
CNC(=N)NCCC[C@H](NC(=O)[C@H](CC(C)C)NC(=O)NNC(=O)[C@H](Cc1ccccc1)NC(=O)[C@@H](NC(=O)[C@H](CC(N)=O)NC(=O)[C@H]1CCCN1C(=O)[C@@H](Cc1ccc(O)cc1)NC(C)=O)[C@@H](C)O)C(=O)N[C@@H](Cc1c[nH]c2ccccc12)C(N)=O	8.24	6.96	–
CNC(=N)NCCC[C@H](NC(=O)[C@H](CC(C)C)NC(=O)NNC(=O)[C@H](Cc1ccccc1)NC(=O)[C@@H](NC(=O)[C@H](CC(N)=O)NC(=O)[C@@H](CC(C)C)NC(=O)[C@@H](Cc1ccc(O)cc1)NC(C)=O)[C@@H](C)O)C(=O)N[C@@H](Cc1c[nH]c2ccccc12)C(N)=O	8.70	7.92	Active
CNC(=N)NCCC[C@H](NC(=O)[C@H](CC(C)C)NC(=O)NNC(=O)[C@H](Cc1ccccc1)NC(=O)[C@@H](NC(=O)[C@H](CC(N)=O)NC(=O)[C@H]1CCCN(C(=O)[C@@H](Cc2ccc(O)cc2)NC(C)=O)C1)[C@@H](C)O)C(=O)N[C@@H](Cc1c[nH]c2ccccc12)C(N)=O	8.26	7.35	–
CNC(=N)NCCC[C@H](NC(=O)[C@H](CC(C)C)NC(=O)NNC(=O)[C@H](Cc1cccc(F)c1)NC(=O)[C@@H](NC(=O)[C@H](CC(N)=O)NC(=O)CNC(=O)[C@@H](Cc1ccc(O)cc1)NC(C)=O)[C@@H](C)O)C(=O)N[C@@H](Cc1c[nH]c2ccccc12)C(N)=O (Ac-[dY]GNT[Phe(3-F)][azaGly]L[Arg(Me)]W-NH2)	8.96	8.13	–
CNC(=N)NCCC[C@H](NC(=O)[C@H](CC(C)C)NC(=O)NNC(=O)[C@H](Cc1cccc(F)c1)NC(=O)[C@@H](NC(=O)[C@H](CC(N)=O)NC(=O)[C@H](Cc1c[nH]c2ccccc12)NC(=O)[C@@H](Cc1ccc(O)cc1)NC(C)=O)[C@@H](C)O)C(=O)N[C@@H](Cc1c[nH]c2ccccc12)C(N)=O (Ac-[dY]WNT[Phe(3-F)][azaGly]L[Arg(Me)]W-NH2)	10.14	8.92	–
CNC(=N)NCCC[C@H](NC(=O)[C@H](CC(C)C)NC(=O)NNC(=O)[C@H](Cc1ccccc1)NC(=O)[C@@H](NC(=O)[C@H](CC(N)=O)NC(=O)c1ccccc1NC(=O)[C@@H](Cc1ccc(O)cc1)NC(C)=O)[C@@H](C)O)C(=O)N[C@@H](Cc1c[nH]c2ccccc12)C(N)=O (Ac-[dY][2Abz]NTF[azaGly]L[Arg(Me)]W-NH2)	8.28	7.33	–
CNC(=N)NCCC[C@H](NC(=O)[C@H](CC(C)C)NC(=O)NNC(=O)[C@H](Cc1cccc(F)c1)NC(=O)[C@@H](NC(=O)[C@H](CC(N)=O)NC(=O)C(C)(C)NC(=O)[C@@H](Cc1ccc(O)cc1)NC(C)=O)[C@@H](C)O)C(=O)N[C@@H](Cc1c[nH]c2ccccc12)C(N)=O (Ac-[dY][Aib]NT[Phe(3-F)][azaGly]L[Arg(Me)]W-NH2)	8.92	8.15	–
CNC(=N)NCCC[C@H](NC(=O)[C@H](CC(C)C)NC(=O)NNC(=O)[C@H](Cc1ccccc1)NC(=O)[C@@H](NC(=O)[C@H](CC(N)=O)NC(=O)[C@H](C)N(C)C(=O)[C@@H](Cc1ccc(O)cc1)NC(C)=O)[C@@H](C)O)C(=O)N[C@@H](Cc1c[nH]c2ccccc12)C(N)=O (Ac-[dY][NMeA]NTF[azaGly]L[Arg(Me)]W-NH2)	8.36	7.37	–
CNC(=N)NCCC[C@H](NC(=O)[C@H](CC(C)C)NC(=O)NNC(=O)[C@H](Cc1ccccc1)NC(=O)[C@@H](NC(=O)[C@H](CC(N)=O)NC(=O)[C@@H]1CCCCN1C(=O)[C@@H](Cc1ccc(O)cc1)NC(C)=O)[C@@H](C)O)C(=O)N[C@@H](Cc1c[nH]c2ccccc12)C(N)=O (Ac-[dY][Pip]NTF[azaGly]L[Arg(Me)]W-NH2)	8.55	7.77	–
CNC(=N)NCCC[C@H](NC(=O)[C@H](CC(C)C)NC(=O)NNC(=O)[C@H](Cc1ccccc1)NC(=O)[C@@H](NC(=O)[C@H](CC(N)=O)NC(=O)CN(C)C(=O)[C@@H](Cc1ccc(O)cc1)NC(C)=O)[C@@H](C)O)C(=O)N[C@@H](Cc1c[nH]c2ccccc12)C(N)=O (Ac-[dY][Sar]NTF[azaGly]L[Arg(Me)]W-NH2)	8.31	7.70	–
CNC(=N)NCCC[C@H](NC(=O)[C@H](CC(C)C)NC(=O)NNC(=O)[C@H](Cc1ccccc1)NC(=O)[C@@H](NC(=O)[C@H](CC(N)=O)NC(=O)[C@@H]1CSCN1C(=O)[C@@H](Cc1ccc(O)cc1)NC(C)=O)[C@@H](C)O)C(=O)N[C@@H](Cc1c[nH]c2ccccc12)C(N)=O (Ac-[dY][Thz]NTF[azaGly]L[Arg(Me)]W-NH2)	8.64	7.64	–
CNC(=N)NCCC[C@H](NC(=O)[C@H](CC(C)C)NC(=O)NNC(=O)[C@H](Cc1ccccc1)NC(=O)[C@@H](NC(=O)[C@H](CC(N)=O)NC(=O)[C@@H](C)N(C)C(=O)[C@@H](Cc1ccc(O)cc1)NC(C)=O)[C@@H](C)O)C(=O)N[C@@H](Cc1c[nH]c2ccccc12)C(N)=O (Ac-[dY][dNMeA]NTF[azaGly]L[Arg(Me)]W-NH2)	8.74	8.14	–
CNC(=N)NCCC[C@H](NC(=O)[C@H](CC(C)C)NC(=O)NNC(=O)[C@H](Cc1ccccc1F)NC(=O)[C@@H](NC(=O)[C@H](CC(N)=O)NC(=O)[C@@H](Cc1c[nH]c2ccccc12)NC(=O)[C@@H](Cc1ccc(O)cc1)NC(C)=O)[C@@H](C)O)C(=O)N[C@@H](Cc1c[nH]c2ccccc12)C(N)=O (Ac-[dY][dW]NT[Phe(2-F)][azaGly]L[Arg(Me)]W-NH2)	9.19	8.74	–
CNC(=N)NCCC[C@H](NC(=O)[C@H](CC(C)C)NC(=O)NNC(=O)[C@H](Cc1cccc(F)c1)NC(=O)[C@@H](NC(=O)[C@H](CC(N)=O)NC(=O)[C@@H](Cc1c[nH]c2ccccc12)NC(=O)[C@@H](Cc1ccc(O)cc1)NC(C)=O)[C@@H](C)O)C(=O)N[C@@H](Cc1c[nH]c2ccccc12)C(N)=O (Ac-[dY][dW]NT[Phe(3-F)][azaGly]L[Arg(Me)]W-NH2)	8.85	8.32	–
CNC(=N)NCCC[C@H](NC(=O)[C@H](CC(C)C)NC(=O)NNC(=O)[C@H](Cc1ccc(Cl)cc1)NC(=O)[C@@H](NC(=O)[C@H](CC(N)=O)NC(=O)[C@@H](Cc1c[nH]c2ccccc12)NC(=O)[C@@H](Cc1ccc(O)cc1)NC(C)=O)[C@@H](C)O)C(=O)N[C@@H](Cc1c[nH]c2ccccc12)C(N)=O (Ac-[dY][dW]NT[Phe(4-Cl)][azaGly]L[Arg(Me)]W-NH2)	9.25	8.55	–
CNC(=N)NCCC[C@H](NC(=O)[C@H](CC(C)C)NC(=O)NNC(=O)[C@H](Cc1ccccc1)NC(=O)[C@@H](NC(=O)[C@H](CC(N)=O)NC(=O)CCNC(=O)[C@@H](Cc1ccc(O)cc1)NC(C)=O)[C@@H](C)O)C(=O)N[C@@H](Cc1c[nH]c2ccccc12)C(N)=O (Ac-[dY][βAla]NTF[azaGly]L[Arg(Me)]W-NH2)	8.48	7.96	–

Source: ChEMBL document CHEMBL3860048 (J Med Chem, 2016)
